Published values gathered from unrelated publications.
Each line is one published result; the experiments were not run side by side.
STING1 H232R: Stimulator of interferon genes protein (STING1, Homo sapiens, UniProt Q86WV6, H232R)
Phosphatidylserine lipase ABHD16A: Phosphatidylserine lipase ABHD16A (Homo sapiens, UniProt O95870)

| Structure (SMILES) | target | read-out | action | technique | measurement | value |
| --- | --- | --- | --- | --- | --- | --- |
| C[C@H]1CCC[C@H](O)CCC/C=C/c2cc(O)cc(O)c2C(=O)O1 | Estrogen receptor beta (ESR2, Homo sapiens, UniProt Q92731) | reporter gene | agonist | luciferase | EC50 | 0.44 nM |
| Oc1ccc(/C=C/c2cc(O)cc(O)c2)cc1 | Troponin C, slow skeletal and cardiac muscles (TNNC1, Human, UniProt P63316) | binding |  | NMR | Kd | 240000 nM |
| CC(C)[C@@H]1NC(=O)[C@@H]2CCCN2C(=O)[C@H](Cc2ccccc2)NC(=O)CSC[C@@H](C(=O)N[C@@H](Cc2ccc(O)cc2)C(N)=O)NC(=O)[C@H](Cc2c[nH]c3ccccc23)NC(=O)[C@H](CCCCN)NC(=O)[C@H](Cc2ccccc2)N(C)C(=O)[C@H](Cc2ccccc2)NC1=O | STING1 H232R | ligand displacement |  | TR-FRET | IC50 | 180 nM |
| CC(=O)CC(=O)C(=O)O | 4-hydroxy-tetrahydrodipicolinate synthase (dapA, Escherichia coli K-12, UniProt P0A6L2) | enzyme activity | inhibitor | absorbance | Ki | 1400 nM |
| CC(C)C[C@@H]1NC(=O)[C@H](Cc2ccc(O)cc2)NC(=O)[C@H](C(C)C)NC(=O)[C@H](Cc2ccc(O)cc2)NC(=O)[C@H](CC(N)=O)NC(=O)[C@H](Cc2ccccc2)N(C)C(=O)[C@@H]2CCCN2C(=O)[C@H](Cc2ccc(O)cc2)NC(=O)[C@H](C(C)C)NC(=O)[C@H](CC(C)C)NC(=O)[C@H](Cc2ccccc2)NC(=O)CSC[C@@H](C(=O)NCC(N)=O)NC1=O | STING1 H232R | ligand displacement |  | TR-FRET | IC50 | 38000 nM |
| CC(C)C[C@H](NC(=O)[C@H](Cc1ccccc1)NC(=O)[C@H](Cc1ccc(O)cc1)NC(=O)CNC(=O)[C@H](CCCCN)NC(=O)[C@H](CO)NC(=O)[C@H](CCC(N)=O)NC(=O)CNC(=O)[C@@H](NC(=O)[C@H](CO)NC(=O)[C@@H]1CCCN1C(=O)[C@H](CO)NC(=O)[C@H](CCC(N)=O)NC(=O)[C@H](Cc1ccc(O)cc1)NC(=O)[C@H](CCC(=O)O)NC(=O)[C@H](C)NC(=O)[C@H](CCCCN)NC(=O)[C@@H](N)Cc1ccccc1)C(C)C)C(=O)N[C@@H](Cc1ccccc1)C(=O)N[C@@H](CCCNC(=N)N)C(=O)N1CCC[C@H]1C(=O)N[C@@H](CCCNC(=N)N)C(=O)N[C@@H](CC(N)=O)C(N)=O | Neuromedin-U receptor 1 (NMUR1, Homo sapiens, UniProt Q9HB89) | inositol phosphate | agonist |  | EC50 | 0.447 nM |
| NC(=O)CCCC/C=C1\C(=O)OC1CCCCCCCCCc1ccccc1 (stereo not drawn) | Phosphatidylserine lipase ABHD16A | enzyme activity | inhibitor |  | IC50 | 200 to 500 nM |
| CC(=O)SCCNC(=O)CCNC(=O)[C@H](O)C(C)(C)COP(=O)(O)OP(=O)(O)OC[C@H]1O[C@@H](n2cnc3c(N)ncnc32)[C@H](O)[C@@H]1OP(=O)(O)O | CAB1 (Saccharomyces cerevisiae, UniProt Q04430) | enzyme activity | inhibitor |  | IC50 | > 100000 nM |
| c1c[nH]cn1 | Nitric oxide synthase, inducible (Nos2, Mus musculus, UniProt P29477) | binding |  |  | Kd | 56000 nM |
| Nc1nccc(-c2cccc(-c3ccccc3)c2)n1 | Phosphatidylinositol 5-phosphate 4-kinase type-2 gamma (PIP4K2C, Homo sapiens, UniProt Q8TBX8) | binding |  |  | Kd | 64 nM |
| CCCCCCCCCCCCCC1OC(=O)/C1=C\CCCCCS(N)(=O)=O (stereo not drawn) | Phosphatidylserine lipase ABHD16A | enzyme activity | inhibitor |  | IC50 | 500 to 1000 nM |
| Cn1cc(-c2cc(F)cc(N3CCn4c(cc5c4CCCC5)C3=O)c2CO)cc(Nc2ccc(N3CCN(C4COC4)CC3)cn2)c1=O | Tyrosine-protein kinase Lck (LCK, Homo sapiens, UniProt P06239) | enzyme activity | inhibitor | FRET | Ki | 1070 nM |
